Converted amounts (≈) assume the structure as drawn.
Key:
Escherichia coli [1] = test: Minimum inhibitory concentration against Escherichia coli DC2 (inoculum, 10e4 cfu per spot); type: functional
How it was run: (§1)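 MIC in µg/mL, determined in Jewell and Permain growth medium with spot inoculation at 10^4 cfu per spot. P99 is described as a constitutive type I lactamase producer.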

Escherichia coli [2] = test: Minimum inhibitory concentration against Escherichia coli DCO (inoculum, 10e4 cfu per spot); type: functional; how it was run: as §1
Escherichia coli [3] = test: Minimum inhibitory concentration against Escherichia coli A8 (inoculum, 10e5 cfu per spot); type: functional
How it was run: (§2)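 MIC in µg/mL, determined in Jewell and Permain growth medium with spot inoculation at 10^5 cfu per spot.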

Enterobacter cloacae [4] = test: Minimum inhibitory concentration against Enterobacter cloacae A13 (inoculum, 10e5 cfu per spot); type: functional; how it was run: as §2
Enterobacter cloacae [5] = test: Minimum inhibitory concentration against Enterobacter cloacae P99 (inoculum, 10e4 cfu per spot); type: functional; how it was run: as §1
Klebsiella aerogenes [6] = test: Minimum inhibitory concentration against Klebsiella aerogenes X5L (inoculum, 10e4 cfu per spot); type: functional; how it was run: as §1
Klebsiella aerogenes [7] = test: Minimum inhibitory concentration against Klebsiella aerogenes X6 (inoculum, 10e4 cfu per spot); type: functional; how it was run: as §1
Klebsiella pneumoniae = test: Minimum inhibitory concentration against Klebsiella pneumoniae A24 (inoculum, 10e5 cfu per spot); type: functional; how it was run: as §2
Proteus mirabilis = test: Minimum inhibitory concentration against Proteus mirabilis A18 (inoculum, 10e5 cfu per spot); type: functional; how it was run: as §2
Pseudomonas aeruginosa = test: Minimum inhibitory concentration against Pseudomonas aeruginosa A21 (inoculum, 10e5 cfu per spot); type: functional; how it was run: as §2
Staphylococcus aureus [8] = test: Minimum inhibitory concentration against Staphylococcus aureus A4 (inoculum, 10e5 cfu per spot); type: functional; how it was run: as §2
Staphylococcus aureus [9] = test: Minimum inhibitory concentration against Staphylococcus aureus A6 (inoculum, 10e5 cfu per spot); type: functional; how it was run: as §2
Streptococcus pyogenes = test: Minimum inhibitory concentration against Streptococcus pyogenes (inoculum, 10e5 cfu per spot) A1; type: functional; how it was run: as §2
Serratia marcescens = test: Minimum inhibitory concentration against Serratia marcescens A16 (inoculum, 10e5 cfu per spot); type: functional; how it was run: as §2
Enterobacter cloacae [10] = test: Minimum inhibitory concentration against Enterobacter cloacae P99 (inoculum, 10e4 cfu per spot)(type I lactamase producer); type: functional; how it was run: as §1
Escherichia coli [11] = test: Minimum inhibitory concentration against Escherichia coli X4 (inoculum, 10e4 cfu per spot)
Proteus vulgaris = test: Minimum inhibitory concentration against Proteus vulgaris Pv9 (inoculum, 10e5 cfu per spot)
Escherichia coli [12] = test: Minimum inhibitory concentration against Escherichia coli TEM X3 (inoculum, 10e4 cfu per spot)(TEM I type lactamase producer)

Row | Structure (SMILES) | MIC (Escherichia coli [1]) | MIC (Escherichia coli [2]) | MIC (Escherichia coli [3]) | MIC (Enterobacter cloacae [4]) | MIC (Enterobacter cloacae [5]) | MIC (Klebsiella aerogenes [6]) | MIC (Klebsiella aerogenes [7]) | MIC (Klebsiella pneumoniae) | MIC (Proteus mirabilis) | MIC (Pseudomonas aeruginosa) | MIC (Staphylococcus aureus [8]) | MIC (Staphylococcus aureus [9]) | MIC (Streptococcus pyogenes) | MIC (Serratia marcescens) | MIC (Enterobacter cloacae [10]) | MIC (Escherichia coli [11]) | MIC (Proteus vulgaris) | MIC (Escherichia coli [12])
1 | CC1=C(C(=O)OC(c2ccccc2)c2ccccc2)N2C(=O)[C@@H](NC3=NC(c4ccc(O)c(O)c4)CN3)C2SC1 (some centres undefined) | 2 µg/mL (≈ 3.59 µM) | 4 µg/mL (≈ 7.19 µM) | 4 µg/mL (≈ 7.19 µM) | > 256 µg/mL | 2 µg/mL (≈ 3.59 µM) | 8 µg/mL (≈ 14.4 µM) | 4 µg/mL (≈ 7.19 µM) | > 256 µg/mL | > 256 µg/mL | > 256 µg/mL | > 256 µg/mL | > 256 µg/mL | > 256 µg/mL | > 256 µg/mL | 4 µg/mL (≈ 7.19 µM) | 2 µg/mL (≈ 3.59 µM) | > 256 µg/mL | 2 µg/mL (≈ 3.59 µM)
2 | Cc1nnc(SCC2=C(C(=O)OC(c3ccccc3)c3ccccc3)N3C(=O)[C@@H](Nc4nc5ccccc5[nH]4)C3SC2)s1 (some centres undefined) | < 0.03 µg/mL | 0.5 µg/mL (≈ 0.798 µM) | 1 µg/mL (≈ 1.6 µM) | ≥ 128 µg/mL | 1 µg/mL (≈ 1.6 µM) | ≥ 128 µg/mL | 2 µg/mL (≈ 3.19 µM) | 1 µg/mL (≈ 1.6 µM) | 4 µg/mL (≈ 6.38 µM) | ≥ 128 µg/mL | 8 µg/mL (≈ 12.8 µM) | 1 µg/mL (≈ 1.6 µM) | 0.5 µg/mL (≈ 0.798 µM) | ≥ 128 µg/mL | ≥ 128 µg/mL | 0.5 µg/mL (≈ 0.798 µM) | ≥ 128 µg/mL | 4 µg/mL (≈ 6.38 µM)
3 | CC(=O)OCC1=C(C(=O)OC(c2ccccc2)c2ccccc2)N2C(=O)[C@@H](Nc3nc4cc(F)ccc4[nH]3)C2SC1 (some centres undefined) | 0.12 µg/mL (≈ 0.21 µM) | 1 µg/mL (≈ 1.75 µM) | 4 µg/mL (≈ 6.99 µM) | > 256 µg/mL | 4 µg/mL (≈ 6.99 µM) | 256 µg/mL (≈ 447 µM) | 4 µg/mL (≈ 6.99 µM) | 64 µg/mL (≈ 112 µM) | 16 µg/mL (≈ 27.9 µM) | > 256 µg/mL | 16 µg/mL (≈ 27.9 µM) | 2 µg/mL (≈ 3.49 µM) | 2 µg/mL (≈ 3.49 µM) | 256 µg/mL (≈ 447 µM) | 256 µg/mL (≈ 447 µM) | 1 µg/mL (≈ 1.75 µM) | > 256 µg/mL | 4 µg/mL (≈ 6.99 µM)
4 | CC(=O)Nc1ccc2[nH]c(N[C@@H]3C(=O)N4C(C(=O)OC(C)(C)C)=C(COC(C)=O)CSC34)nc2c1 (some centres undefined) | 0.12 µg/mL (≈ 0.239 µM) | 1 µg/mL (≈ 1.99 µM) | 1 µg/mL (≈ 1.99 µM) | > 256 µg/mL | 2 µg/mL (≈ 3.99 µM) | > 256 µg/mL | 2 µg/mL (≈ 3.99 µM) | 32 µg/mL (≈ 63.8 µM) | 8 µg/mL (≈ 16 µM) | > 256 µg/mL | 256 µg/mL (≈ 510 µM) | 8 µg/mL (≈ 16 µM) | 4 µg/mL (≈ 7.98 µM) | > 256 µg/mL | > 256 µg/mL | 1 µg/mL (≈ 1.99 µM) | 128 µg/mL (≈ 255 µM) | 16 µg/mL (≈ 31.9 µM)
5 | CC(=O)OCC1=C(C(=O)OC(c2ccccc2)c2ccccc2)N2C(=O)[C@@H](Nc3nc4c(O)cccc4[nH]3)C2SC1 (some centres undefined) | 0.12 µg/mL (≈ 0.21 µM) | 0.5 µg/mL (≈ 0.876 µM) | 1 µg/mL (≈ 1.75 µM) | > 256 µg/mL | 1 µg/mL (≈ 1.75 µM) | 256 µg/mL (≈ 449 µM) | 1 µg/mL (≈ 1.75 µM) | 8 µg/mL (≈ 14 µM) | 16 µg/mL (≈ 28 µM) | > 256 µg/mL | 32 µg/mL (≈ 56.1 µM) | 2 µg/mL (≈ 3.5 µM) | 2 µg/mL (≈ 3.5 µM) | 256 µg/mL (≈ 449 µM) | > 256 µg/mL | 0.5 µg/mL (≈ 0.876 µM) | 128 µg/mL (≈ 224 µM) | 32 µg/mL (≈ 56.1 µM)

More lines, in order of falling MIC (Escherichia coli [1]), values ahead:

Row | MIC (Escherichia coli [1]) | MIC (Escherichia coli [2]) | MIC (Escherichia coli [3]) | MIC (Enterobacter cloacae [4]) | MIC (Enterobacter cloacae [5]) | MIC (Klebsiella aerogenes [6]) | MIC (Klebsiella aerogenes [7]) | MIC (Klebsiella pneumoniae) | MIC (Proteus mirabilis) | MIC (Pseudomonas aeruginosa) | MIC (Staphylococcus aureus [8]) | MIC (Staphylococcus aureus [9]) | MIC (Streptococcus pyogenes) | MIC (Serratia marcescens) | MIC (Enterobacter cloacae [10]) | MIC (Escherichia coli [11]) | MIC (Proteus vulgaris) | MIC (Escherichia coli [12]) | Structure (SMILES)
6 | 4 µg/mL (≈ 8.39 µM) | 4 µg/mL (≈ 8.39 µM) | 32 µg/mL (≈ 67.1 µM) | 32 µg/mL (≈ 67.1 µM) | 4 µg/mL (≈ 8.39 µM) | 32 µg/mL (≈ 67.1 µM) | 16 µg/mL (≈ 33.6 µM) | 16 µg/mL (≈ 33.6 µM) | > 256 µg/mL | > 256 µg/mL | > 256 µg/mL | > 256 µg/mL | > 256 µg/mL | > 256 µg/mL | 4 µg/mL (≈ 8.39 µM) | 4 µg/mL (≈ 8.39 µM) | > 256 µg/mL | 4 µg/mL (≈ 8.39 µM) | CC1=C(C(=O)OC(c2ccccc2)c2ccccc2)N2C(=O)[C@@H](NC3=NC(C)C(C)N3)C2SC1 (some centres undefined)
7 | 0.12 µg/mL (≈ 0.193 µM) | 32 µg/mL (≈ 51.4 µM) | 32 µg/mL (≈ 51.4 µM) | > 256 µg/mL | 32 µg/mL (≈ 51.4 µM) | > 256 µg/mL | 64 µg/mL (≈ 103 µM) | 32 µg/mL (≈ 51.4 µM) | 128 µg/mL (≈ 206 µM) | > 256 µg/mL | 128 µg/mL (≈ 206 µM) | 2 µg/mL (≈ 3.21 µM) | 1 µg/mL (≈ 1.61 µM) | > 256 µg/mL | > 256 µg/mL | 32 µg/mL (≈ 51.4 µM) | > 256 µg/mL | 32 µg/mL (≈ 51.4 µM) | CC(=O)OCC1=C(C(=O)OC(c2ccccc2)c2ccccc2)N2C(=O)[C@@H](Nc3nc4cc(C(F)(F)F)ccc4[nH]3)C2SC1 (some centres undefined)
8 | 0.06 µg/mL (≈ 0.103 µM) | 0.12 µg/mL (≈ 0.206 µM) | 0.12 µg/mL (≈ 0.206 µM) | 256 µg/mL (≈ 439 µM) | 0.12 µg/mL (≈ 0.206 µM) | 32 µg/mL (≈ 54.8 µM) | 0.25 µg/mL (≈ 0.428 µM) | 1 µg/mL (≈ 1.71 µM) | 32 µg/mL (≈ 54.8 µM) | > 256 µg/mL | 32 µg/mL (≈ 54.8 µM) | 4 µg/mL (≈ 6.85 µM) | 0.5 µg/mL (≈ 0.857 µM) | > 256 µg/mL | 64 µg/mL (≈ 110 µM) | 0.12 µg/mL (≈ 0.206 µM) | 64 µg/mL (≈ 110 µM) | 2 µg/mL (≈ 3.43 µM) | CC(=O)OCC1=C(C(=O)OC(c2ccccc2)c2ccccc2)N2C(=O)[C@@H](Nc3nc4cc(CN)ccc4[nH]3)C2SC1 (some centres undefined)

From ChEMBL document CHEMBL1125626, “Synthesis and structure-activity relationship of new cephalosporins with amino heterocycles at C-7. Dependence of the antibacterial spectrum and beta-lactamase stability on the pKa of the C-7 heterocycle” (1991)
